Assay results reported in ChEMBL document CHEMBL4425129, “Exploring Basic Tail Modifications of Coumarin-Based Dual Acetylcholinesterase-Monoamine Oxidase B Inhibitors: Identification of Water-Soluble, Brain-Permeant Neuroprotective Multitarget Agents” (J Med Chem, 2016).
The source made the active and inactive calls. The calls are words filed in the database; no cut-off is given here.

Experiments:
[1] = Lipophilicity index, Log K of the compound at 1 mM by RP-HPLC method; type: physicochemical; conditions: 1000 µM
[2] = target: T1, Amine oxidase [flavin-containing] A (Homo sapiens, UniProt P21397); test: Inhibition of human recombinant MAOA expressed in microsomes of baculovirus-infected insect cell using kynuramine as substrate preincubated for 20 mins followed by protein addition measured after 30 mins by fluorescence assay
T1 sequence (P21397 whole entry): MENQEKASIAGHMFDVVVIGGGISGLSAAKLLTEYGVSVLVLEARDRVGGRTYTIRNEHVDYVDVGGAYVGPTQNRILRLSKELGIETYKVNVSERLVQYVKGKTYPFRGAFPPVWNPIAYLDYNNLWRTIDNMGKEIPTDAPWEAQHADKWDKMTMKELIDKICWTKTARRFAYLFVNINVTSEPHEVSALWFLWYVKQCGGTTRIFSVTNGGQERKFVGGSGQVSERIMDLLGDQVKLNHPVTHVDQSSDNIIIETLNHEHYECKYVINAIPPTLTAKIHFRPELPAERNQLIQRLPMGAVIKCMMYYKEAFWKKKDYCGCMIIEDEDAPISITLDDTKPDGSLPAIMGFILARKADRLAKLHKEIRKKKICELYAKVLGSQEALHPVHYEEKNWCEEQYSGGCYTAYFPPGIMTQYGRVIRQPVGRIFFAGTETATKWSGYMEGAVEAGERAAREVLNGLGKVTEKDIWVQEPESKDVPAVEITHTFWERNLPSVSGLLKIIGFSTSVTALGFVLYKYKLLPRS
Procedure, shortened: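 Recombinant human MAO A (baculovirus-infected insect cell microsomes) with kynuramine substrate; inhibitor preincubated 20 min at 37 °C, enzyme then added and incubated 30 min more. Fluorescence at ex/em 320/400 nm. Triplicates, three independent experiments.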

[3] = target: Acetylcholinesterase (Electrophorus electricus, UniProt O42275); test: Inhibition of electric eel AChE using acetylthiocholine iodide as substrate preincubated for 20 mins followed by substrate addition measured for 5 mins by spectrophotometric Ellman's method
[4] = target: Cholinesterase (Equus caballus) (UniProt P81908); test: Inhibition of equine serum BChE at 10 uM using butyrylthiocholine iodide as substrate preincubated for 20 mins followed by substrate addition measured for 5 mins by spectrophotometric Ellman's method relative to control
Procedure, shortened: (§1)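 BChE from equine serum (13 U/mg), Ellman spectrophotometric method run in 96-well format. Seven inhibitor concentrations, 10^-4 to 10^-10 M, each in triplicate. IC50 from non-linear regression of response against log(concentration). […] Mean of three independent experiments.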

[5] = target: T2, Amine oxidase [flavin-containing] B (Homo sapiens, UniProt P27338); test: Inhibition of human recombinant MAOB expressed in microsomes of baculovirus-infected insect cell using kynuramine as substrate preincubated for 20 mins followed by protein addition measured after 30 mins by fluorescence assay
T2 sequence (P27338 whole entry): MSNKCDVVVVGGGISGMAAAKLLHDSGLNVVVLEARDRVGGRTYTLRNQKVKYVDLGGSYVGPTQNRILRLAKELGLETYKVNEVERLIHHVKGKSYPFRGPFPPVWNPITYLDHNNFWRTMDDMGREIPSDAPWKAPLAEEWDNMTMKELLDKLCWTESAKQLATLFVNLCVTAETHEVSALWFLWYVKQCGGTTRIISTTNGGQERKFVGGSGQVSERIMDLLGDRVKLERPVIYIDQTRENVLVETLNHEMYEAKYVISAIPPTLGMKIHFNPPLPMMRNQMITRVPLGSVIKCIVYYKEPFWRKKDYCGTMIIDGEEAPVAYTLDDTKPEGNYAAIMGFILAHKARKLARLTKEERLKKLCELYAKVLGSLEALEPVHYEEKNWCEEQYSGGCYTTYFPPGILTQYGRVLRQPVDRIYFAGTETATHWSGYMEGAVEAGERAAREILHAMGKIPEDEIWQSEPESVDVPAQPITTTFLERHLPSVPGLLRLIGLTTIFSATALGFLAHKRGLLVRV

[6] = organism: Homo sapiens; test: Selectivity index, ratio of IC50 for human recombinant MAOA to IC50 for human recombinant MAOB
[7] = target: Cholinesterase (Equus caballus, UniProt P81908); test: Inhibition of equine serum BChE using butyrylthiocholine iodide as substrate preincubated for 20 mins followed by substrate addition measured for 5 mins by spectrophotometric Ellman's method; procedure, shortened: as §1
[8] = tested on: SH-SY5Y; test: Neuroprotective activity against oligomycin-A-induced oxidative injury in human SH-SY5Y cells assessed as increase in cell viability at 10 uM after 24 hrs by MTT assay; type: functional, cell-based
Procedure, shortened: (§2)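 SH-SY5Y cells incubated 24 h with compound at 1 or 10 µM together with H2O2 300 µM, oligomycin-A 10 µM or rotenone 20 µM. Viability by MTT, as % of cells given neither insult nor compound. Triplicates, three repeats; mean ± SD; two-way ANOVA with Bonferroni post hoc test.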

[9] = tested on: SH-SY5Y; test: Neuroprotective activity against oligomycin-A-induced oxidative injury in human SH-SY5Y cells assessed as increase in cell viability at 1 uM after 24 hrs by MTT assay; type: functional, cell-based; procedure, shortened: as §2
[10] = Kinetic aqueous solubility of the compound in Tris-HCl buffer at pH 7.4 by turbidimetric method; type: physicochemical; conditions: buffer
Procedure, shortened: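 DMSO stocks added in portions to 50 mM Tris-HCl pH 7.4 at room temperature. Light scattering read as UV absorbance increase at 580–780 nm; solubility from a bilinear fit of absorbance versus µL DMSO. Reported as logS (mol/L), mean ± SEM of three independent assays.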

[11] = tested on: SH-SY5Y; test: Neuroprotective activity against H2O2-induced oxidative injury in human SH-SY5Y cells assessed as increase in cell viability at 1 to 10 uM after 24 hrs by MTT assay; type: functional, cell-based; procedure, shortened: as §2
[12] = tested on: SH-SY5Y; test: Neuroprotective activity against rotenone-induced oxidative injury in human SH-SY5Y cells assessed as increase in cell viability at 1 uM after 24 hrs by MTT assay; type: functional, cell-based; procedure, shortened: as §2
[13] = tested on: SH-SY5Y; test: Cytotoxicity against human SH-SY5Y cells assessed as inhibition of cell growth after 24 hrs by MTT assay; type: cell-based
Procedure, shortened: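 SH-SY5Y cells exposed 24 h at 37 °C to 0.1, 1, 5, 10 and 50 µM; viability read by MTT at 570 nm versus untreated cells. […] Means ± SD, n = 3.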

[14] = tested on: SH-SY5Y; test: Neuroprotective activity against rotenone-induced oxidative injury in human SH-SY5Y cells assessed as increase in cell viability at 10 uM after 24 hrs by MTT assay; type: functional, cell-based; procedure, shortened: as §2

Sequence of Cholinesterase (P81908 whole entry): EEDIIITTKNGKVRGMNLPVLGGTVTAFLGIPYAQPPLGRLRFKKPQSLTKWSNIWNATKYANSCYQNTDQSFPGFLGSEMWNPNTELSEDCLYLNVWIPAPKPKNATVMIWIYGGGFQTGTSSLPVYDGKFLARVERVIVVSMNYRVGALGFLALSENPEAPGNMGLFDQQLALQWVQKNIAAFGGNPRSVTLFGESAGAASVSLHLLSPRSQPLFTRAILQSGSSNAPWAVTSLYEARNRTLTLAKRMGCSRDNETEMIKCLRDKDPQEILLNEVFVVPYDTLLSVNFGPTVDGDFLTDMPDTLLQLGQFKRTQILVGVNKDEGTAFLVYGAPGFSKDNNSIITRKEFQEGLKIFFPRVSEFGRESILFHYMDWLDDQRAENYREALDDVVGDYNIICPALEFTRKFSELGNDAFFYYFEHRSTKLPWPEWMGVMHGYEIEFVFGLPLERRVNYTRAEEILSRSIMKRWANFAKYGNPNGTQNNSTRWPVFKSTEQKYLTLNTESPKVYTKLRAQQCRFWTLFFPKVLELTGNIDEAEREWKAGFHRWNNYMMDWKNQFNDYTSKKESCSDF
Sequence of Cholinesterase (Equus caballus) (P81908 whole entry): as above
Sequence of Acetylcholinesterase (O42275 whole entry): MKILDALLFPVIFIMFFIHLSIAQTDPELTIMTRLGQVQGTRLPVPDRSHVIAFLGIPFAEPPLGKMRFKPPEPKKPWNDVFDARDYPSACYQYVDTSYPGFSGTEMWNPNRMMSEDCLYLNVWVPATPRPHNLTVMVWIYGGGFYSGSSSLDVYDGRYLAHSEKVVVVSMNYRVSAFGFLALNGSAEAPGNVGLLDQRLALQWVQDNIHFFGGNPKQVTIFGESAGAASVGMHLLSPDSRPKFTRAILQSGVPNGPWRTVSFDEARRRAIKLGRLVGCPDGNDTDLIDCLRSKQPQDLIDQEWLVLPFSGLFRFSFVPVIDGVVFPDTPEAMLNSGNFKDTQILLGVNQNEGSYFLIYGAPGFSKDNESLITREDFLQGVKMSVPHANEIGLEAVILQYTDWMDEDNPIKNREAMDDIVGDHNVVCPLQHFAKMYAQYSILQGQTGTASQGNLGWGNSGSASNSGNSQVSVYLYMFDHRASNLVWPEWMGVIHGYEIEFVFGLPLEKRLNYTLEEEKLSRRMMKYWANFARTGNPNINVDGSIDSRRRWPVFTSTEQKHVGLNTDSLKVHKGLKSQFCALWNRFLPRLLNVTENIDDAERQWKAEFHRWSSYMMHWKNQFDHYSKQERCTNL

| SMILES | IC50 [2] | IC50 [3] | inhibition [4] | IC50 [5] | IC50 [7] | other results |
| --- | --- | --- | --- | --- | --- | --- |
| CN(Cc1ccccc1)Cc1ccc(COc2ccc3c(CO)cc(=O)oc3c2)cc1 |  |  |  |  |  | log K [1]: 1.87 |
| Cc1c(C)c2ccc(OC3CCN(C)CC3)cc2oc1=O | 11700 nM | 1300 nM | 11% | 274 nM |  |  |
| Cc1c(C)c2ccc(OCC3CCN(C)CC3)cc2oc1=O | 16600 nM | 680 nM | 14% | 297 nM |  |  |
| Cc1c(C)c2ccc(OC3CCN(Cc4ccc(Cl)cc4)CC3)cc2oc1=O | 1590 nM | 1550 nM | 29% | 876 nM |  | Ratio IC50 [6]: 2 |
| CCCCN1CCC(Oc2ccc3c(C)c(C)c(=O)oc3c2)CC1 | 23900 nM | 990 nM | 35% | 1410 nM |  |  |
| Cc1c(C)c2ccc(OC3CCN(Cc4cccc(Cl)c4)CC3)cc2oc1=O | 870 nM | 1080 nM | 28% | 285 nM |  |  |
| Cc1c(C)c2ccc(OCC3CCN(Cc4ccccc4)CC3)cc2oc1=O.Cl | 2410 nM | 1660 nM |  | 105 nM | 4.72 µM | Activity [8]: inactive; Activity [9]: inactive; log(Kinetic_solubility) [10]: -4.25; log K [1]: 1.98 |
| Cc1c(C)c2ccc(OC3CCN(CCc4ccccc4)CC3)cc2oc1=O | 12400 nM | 1650 nM |  | 2490 nM | 1.77 µM |  |
| Cc1c(C)c2ccc(OC3CCN(Cc4ccc(C#N)cc4)CC3)cc2oc1=O | 1290 nM | 970 nM | 48% | 656 nM |  | Ratio IC50 [6]: 2 |
| Cc1c(C)c2ccc(OCCCN3CCc4ccccc4C3)cc2oc1=O | 2680 nM | 1220 nM |  | 298 nM | 0.95 µM |  |
| Cc1c(C)c2ccc(OCC3CCN(Cc4cccc(Cl)c4)CC3)cc2oc1=O | 700 nM | 1030 nM |  | 89 nM | 6.07 µM | Activity [9]: inactive |
| Cc1c(C)c2ccc(OCCCCN3CCc4ccccc4C3)cc2oc1=O | 2240 nM | 1150 nM |  | 612 nM | 2.61 µM |  |
| Cc1c(C)c2ccc(OC3CCN(CC(=O)c4ccccc4)CC3)cc2oc1=O | 1960 nM | 3780 nM | 45% | 114 nM |  |  |
| Cc1c(C)c2ccc(OC3CCN(Cc4ccccc4)CC3)cc2oc1=O | 3590 nM | 780 nM |  | 445 nM | 9.57 µM |  |
| Cc1c(C)c2ccc(OCC3CCN(Cc4ccc(C#N)cc4)CC3)cc2oc1=O | 10100 nM | 1810 nM | 27% | 549 nM |  |  |
| Cc1c(C)c2ccc(OCC3CCCN(Cc4ccc(F)cc4)C3)cc2oc1=O (racemic) | 1110 nM | 1460 nM |  | 163 nM | 3.69 µM | Activity [11]: Active; Activity [12]: Active |
| Cc1c(C)c2ccc(OCC3CCCN(Cc4ccc(Cl)cc4)C3)cc2oc1=O (racemic) | 822 nM | 2890 nM |  | 50 nM | 5.9 µM |  |
| Cc1c(C)c2ccc(OCC3CCCN(Cc4cccc(Cl)c4)C3)cc2oc1=O (racemic) | 980 nM | 1170 nM |  | 36 nM | 4.69 µM | Activity [8]: inactive; Activity [11]: Active; IC50 [13]: 13 µM |
| Cc1c(C)c2ccc(OCC3CCCN(Cc4ccc(C#N)cc4)C3)cc2oc1=O (racemic) | 4510 nM | 2800 nM | 36% | 34 nM |  | Ratio IC50 [6]: 133 |
| Cc1c(C)c2ccc(OCC3CCCN(Cc4ccc(S(C)(=O)=O)cc4)C3)cc2oc1=O (racemic) | 210 nM | 850 nM | 10% | 113 nM |  |  |
| COc1ccc(CN2CCCC(COc3ccc4c(C)c(C)c(=O)oc4c3)C2)cc1OC (racemic) | 1720 nM | 2210 nM |  | 90 nM | 6.04 µM | Activity [8]: inactive; Activity [9]: inactive; IC50 [13]: 10 µM |
| Cc1c(C)c2ccc(OCC3CCCN(Cc4cccc(Br)c4)C3)cc2oc1=O (racemic) |  |  | 30% |  |  | Activity [8]: Active; Activity [9]: Active; Activity [11]: Active; Activity [14]: Active; Activity [12]: Active |
| Cc1c(C)c2ccc(OCC3CCCN(Cc4ccccc4)C3)cc2oc1=O (racemic) |  |  |  |  |  | Activity [8]: Active; Activity [9]: Active; Activity [11]: Active; Activity [14]: Active; Activity [12]: Active |
| Cc1c(C)c2ccc(OCC3CCCN(Cc4cccc(Br)c4)C3)cc2oc1=O (single isomer, unassigned; (+)) [listing 1 of 2 here] | 540 nM | 3230 nM |  | 26 nM |  |  |
| Cc1c(C)c2ccc(OCC3CCCN(Cc4cccc(Br)c4)C3)cc2oc1=O (single isomer, unassigned; (+)) [listing 2 of 2 here] |  |  | 36% |  |  | Ratio IC50 [6]: 21 |
| Cc1c(C)c2ccc(OCC3CCCN(Cc4cccc(Br)c4)C3)cc2oc1=O (single isomer, unassigned; (-)) [listing 1 of 2 here] | 1110 nM | 1720 nM |  | 196 nM |  |  |
| Cc1c(C)c2ccc(OCC3CCCN(Cc4ccccc4)C3)cc2oc1=O (single isomer, unassigned; (-)) | 2300 nM | 780 nM |  |  | 8.08 µM |  |
| Cc1c(C)c2ccc(OCC3CCCN(Cc4cccc(Br)c4)C3)cc2oc1=O (single isomer, unassigned; (-)) [listing 2 of 2 here] |  |  | 26% |  |  |  |
| Cc1c(C)c2ccc(OCC3CCCN(Cc4ccccc4)C3)cc2oc1=O (stereo in doubt; (+)-5b) | 3840 nM | 1800 nM |  |  | 2.91 µM |  |
